Data set [1] can be described thus: Antioxidant activity assessed as trolox equivalent of APPH-induced radical scavenging activity at 5 uM preincubated for 15 mins followed by AAPH addition measured every minute for 90 mins by ORAC fluorescein assay. Format: functional. Put shortly:
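ORAC-FL in 75 mM phosphate buffer, pH 7.4. Fluorescein (150 nM final) and sample (tested at 1–10 µM) incubated 15 min at 37 °C. AAPH (12 mM final) then added, and fluorescence (ex 485/em 535 nm) read every minute for 90 min. Trolox standard 1–8 µM; result expressed as µM Trolox equivalent per µM compound. Duplicate wells; three independent experiments.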

The nature of data set [2]: Metal chelating activity assessed as compound-Cu2+ complex formation at 37.5 uM after 30 mins by UV spectrometry method. The method, boiled down: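 Compound and metal salt (CuCl2, ZnCl2, FeSO4 or AlCl3), each 37.5 µM final in methanol, incubated 30 min at room temperature. UV-vis spectra recorded from 200 to 600 nm and compared with the compound alone.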
Data set [3] is described as follows: Metal chelating activity assessed as mole fraction of compound required to show 1:2 stoichiometry for compound -Cu2+ complex at 37.5 uM after 30 mins by UV spectrometry method. The method, boiled down: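 Molar-ratio titration in methanol: compound fixed at 37.5 µM final, CuCl2 varied from 3.75 to 150 µM final. Spectra corrected by subtracting CuCl2 and compound alone. Absorbance at 274 nm plotted against mole fraction; stoichiometry taken from where the straight lines intersect.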

Data set [4] in a line: Cytotoxicity against […] cells assessed as decrease in cell viability up to 10 uM preincubated for 30 mins followed by LPS stimulation and measured after 24 hrs by MTT assay. It is filed as cell-based. The method, boiled down:
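BV-2 cells grown 24 h, then treated with compound (0.5, 2.5, 10.0 µM) for 30 min, with or without LPS (1.0 µg/mL), for a further 24 h. MTT (5 mg/mL) added for 4 h, formazan dissolved in DMSO, A490 read. Viability given as percent of untreated cells. Triplicate wells; three independent experiments.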

A short description of data set [5]: Anti-inflammatory activity in […] cells assessed as inhibition of LPS-stimulated NO release at 2.5 uM preincubated for 30 mins followed by LPS stimulation and measured after 24 hrs by Griess reagent based assay relative to control. Format: functional. The settings on record: BV-2. Put shortly: (§1)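 BV-2 cells cultured 24 h in DMEM (10% FBS, glutamine, pyruvate, pen/strep) at 37 °C, 5% CO2. Compound (DMSO stock diluted in PBS) added 30 min before LPS (1.0 µg/mL), then 24 h. Nitrite in supernatant measured by Griess reagent for 10 min at room temperature, A540, against a NaNO2 standard curve. Triplicate wells; mean ± SD of three independent experiments.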

The nature of data set [6]: Anti-inflammatory activity in […] cells assessed as inhibition of LPS-stimulated NO release at 10 uM preincubated for 30 mins followed by LPS stimulation and measured after 24 hrs by Griess reagent based assay relative to control. It is filed as functional. Particulars: BV-2. The method, boiled down: as §1
Data set [7] can be described thus: Effect on TNFalpha release in […] cells up to 10 uM after 24 hrs by ELISA. Format: ADME, cell-based. The method, boiled down: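 BV-2 cells exposed to compound up to 10 µM with no added LPS. TNF-α in the medium measured by ELISA. Mean ± SD of three independent experiments.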
The species entered for the next data set is Homo sapiens. The experiment in a line: Anti-inflammatory activity in […] cells assessed as inhibition of LPS-stimulated TNFalpha release preincubated for 30 mins followed by LPS stimulation and measured after 24 hrs by ELISA. It is filed as functional, cell-based. Put shortly:
(§2)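 Confluent BV-2 cells in DMEM preincubated 30 min with compound, tested over 0.5–10 µM, then stimulated with LPS (1.0 µg/mL) for 24 h. Released TNF-α measured by ELISA following kit instructions. Triplicate wells; mean ± SD of three independent experiments.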

Data set [8] in a line: Anti-inflammatory activity in […] cells assessed as inhibition of LPS-stimulated TNFalpha release at 10 uM preincubated for 30 mins followed by LPS stimulation and measured after 24 hrs by ELISA relative to control. It is filed as functional. The settings on record: BV-2. Put shortly: as §2

Calls of active or inactive are those of the source. No cut-off for these calls is given here.

Regarding `CCN(CCCCNC(=O)c1cc(O)c(C(=O)NCCCCN(CC)Cc2ccccc2OC)cc1O)Cc1ccccc1OC`, the Activity in data set [1] is 0.97 equiv; in data set [3], 1.9 molar ratio; in [4], “Non-Toxic”; in [7] it was “Non-Toxic”. For the same compound, the result in data set [2] was Active. The inhibition at 2.5 µM in data set [5] is 30%. The inhibition at 10 µM in data set [6] stood at 58.3%; in data set [8], 55.3%. The inhibition entry in the data set listed under Homo sapiens is “Dose-dependent effect”.

Values taken from ChEMBL document CHEMBL4382240, “Discovery of novel 2,5-dihydroxyterephthalamide derivatives as multifunctional agents for the treatment of Alzheimer's disease” (Bioorg Med Chem, 2018).
